{"source": "paper PMC3678535", "about": "(Biochemistry, 2013)", "key": {"murine iNOS [1]": {"biological_target": "T1, murine iNOS (Mus musculus, UniProt P29477)", "assay": "Inhibition of NO production", "assay_type": "biochemical", "details": "10 μM L-arginine, unit printed in cell/text as mM"}, "iNOS [2]": {"biological_target": "T2, iNOS (Mus musculus, UniProt P29477)", "assay": "NO production measured with the Griess reagent, longer incubations", "assay_type": "biochemical, murine", "details": "incubations of 1, 2, 6, 12 and 24 hours", "outline": "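Purified murine iNOS (E. coli-expressed), 100 nM, incubated 1, 2, 6, 12 and 24 h with test compound at various concentrations, 100 μM NADPH and 10 μM H4B in 100 mM HEPES, 10% glycerol, pH 7.5. Lactate dehydrogenase added to oxidize leftover NADPH, then Griess reagents added. Nitrite/nitrate read by absorbance at 540 nm.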"}, "iNOS [3]": {"biological_target": "T2, iNOS", "assay": "Ferric difference spectral binding assay", "design": "species or system murine", "outline": "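Murine iNOS (E. coli-expressed, purified), 5 μM, in 100 mM HEPES pH 7.5 with 10 μM H4B, scanned 380–500 nm against a HEPES/H4B blank. […] Test compound titrated at 0.1–1 mM final, additions kept under 5% volume. Ks from Michaelis-Menten fit of concentration vs absorbance difference (local maximum minus minimum).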"}, "murine iNOS [4]": {"biological_target": "T1, murine iNOS", "assay": "NO production, hemoglobin capture assay", "assay_type": "biochemical"}, "[5]": {"details": "cited from earlier work"}, "rat nNOS": {"biological_target": "rat nNOS (Rattus norvegicus, UniProt P29476)", "sequence (P29476 whole entry)": "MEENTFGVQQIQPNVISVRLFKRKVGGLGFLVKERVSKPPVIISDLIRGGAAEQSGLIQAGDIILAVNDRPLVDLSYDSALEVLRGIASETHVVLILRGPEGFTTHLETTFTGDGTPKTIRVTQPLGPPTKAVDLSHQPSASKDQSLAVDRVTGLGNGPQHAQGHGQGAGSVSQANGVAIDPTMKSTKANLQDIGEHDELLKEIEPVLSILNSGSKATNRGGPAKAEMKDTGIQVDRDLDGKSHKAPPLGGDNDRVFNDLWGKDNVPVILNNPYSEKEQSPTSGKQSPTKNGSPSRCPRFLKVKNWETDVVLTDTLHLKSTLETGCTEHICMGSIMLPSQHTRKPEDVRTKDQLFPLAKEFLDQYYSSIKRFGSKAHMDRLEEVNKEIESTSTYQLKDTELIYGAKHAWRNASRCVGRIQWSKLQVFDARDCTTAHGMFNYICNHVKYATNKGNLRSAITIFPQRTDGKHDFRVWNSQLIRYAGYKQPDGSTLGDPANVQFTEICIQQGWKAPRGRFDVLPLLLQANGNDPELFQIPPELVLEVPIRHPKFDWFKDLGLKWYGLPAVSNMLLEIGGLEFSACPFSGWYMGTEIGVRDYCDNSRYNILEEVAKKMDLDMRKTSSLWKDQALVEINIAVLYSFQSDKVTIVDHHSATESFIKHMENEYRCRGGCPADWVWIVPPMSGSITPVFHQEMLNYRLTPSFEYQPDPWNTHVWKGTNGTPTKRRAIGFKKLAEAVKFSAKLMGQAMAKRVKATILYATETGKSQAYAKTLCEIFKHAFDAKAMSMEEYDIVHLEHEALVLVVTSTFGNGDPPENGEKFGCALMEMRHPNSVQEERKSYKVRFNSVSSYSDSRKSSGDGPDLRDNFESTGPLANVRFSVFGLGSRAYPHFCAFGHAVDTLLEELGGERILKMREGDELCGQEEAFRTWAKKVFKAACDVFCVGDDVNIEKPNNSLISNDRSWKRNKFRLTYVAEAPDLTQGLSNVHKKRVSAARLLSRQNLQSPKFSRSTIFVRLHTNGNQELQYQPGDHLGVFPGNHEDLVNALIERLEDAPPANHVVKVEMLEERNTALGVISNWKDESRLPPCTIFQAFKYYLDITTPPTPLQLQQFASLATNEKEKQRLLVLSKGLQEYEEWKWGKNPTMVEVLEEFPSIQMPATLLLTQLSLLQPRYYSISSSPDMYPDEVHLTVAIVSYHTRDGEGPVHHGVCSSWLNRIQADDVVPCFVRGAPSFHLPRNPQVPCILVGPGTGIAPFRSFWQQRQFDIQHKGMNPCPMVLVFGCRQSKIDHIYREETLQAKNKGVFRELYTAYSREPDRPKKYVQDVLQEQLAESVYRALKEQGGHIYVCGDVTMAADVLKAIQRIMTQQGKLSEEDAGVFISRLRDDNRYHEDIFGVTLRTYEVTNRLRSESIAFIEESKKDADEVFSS", "assay": "NO production, hemoglobin capture assay", "assay_type": "biochemical", "details": "for Km: NO production, 22 °C, pH 7.5"}, "iNOS [6]": {"biological_target": "T2, iNOS", "assay": "Substrate uncoupling: NADPH consumption versus NO production", "assay_type": "biochemical, murine", "details": "20 μM arginine, 20 μM NHA, 100 μM NMOA, 100 μM NHMA"}, "NOS": {"test_system": "NOS", "details": "cited from earlier work"}, "iNOS [7]": {"biological_target": "T2, iNOS", "assay": "One-carbon metabolite of [14C]-NMOA-iNOS reaction", "assay_type": "biochemical, murine", "details": "MeOX/FDH conversion, scintillation counting"}, "Methanol oxidase (MeOX)": {"test_system": "Methanol oxidase (MeOX)", "details": "depending on the O2 concentration; cited from earlier work"}, "[8]": {"details": "read-out: Ks (spectral binding constant), imidazole displacement"}}, "note": "“And” between values parts separate entries of the source, which are not always exact repeats. Equal entries are not always repeated. Where two headings read alike, the source gives them in different places.", "data": [{"compound": "CN(CCC[C@H](N)C(=O)O)C(=N)NO", "note": "[MHA, N^δ-methyl- N^ω-hydroxy-L-arginine]", "values": [{"measurement": "Ki", "setting": "murine iNOS [1]", "result": "> 10", "unit": "mM"}, {"measurement": "NO production (Griess reagent)", "setting": "iNOS [2]", "result": "absence of NO production"}, {"measurement": "Kd", "setting": "iNOS [3]; read-out: Ks (spectral binding constant), unit printed in cell/text as mM", "result": "> 10", "unit": "mM"}]}, {"compound": "CCONC(=N)NCCC[C@H](N)C(=O)O", "note": "[NEOA, N^ω-ethoxy-L-arginine]", "values": [{"measurement": "NO production (Griess reagent)", "setting": "iNOS [2]", "result": "absence of NO production"}, {"measurement": "Kd", "setting": "iNOS [3]; [8]", "result": "0.12 ± 0.013", "unit": "mM"}]}, {"compound": "N=C(NO)NCCC[C@H](N)C(=O)O", "note": "[NHA, N^ω-hydroxy-L-arginine, reference compound]", "values": [{"measurement": "kcat", "setting": "murine iNOS [4]", "result": "0.267 ± 0.033", "unit": "s⁻¹"}, {"measurement": "Km", "setting": "murine iNOS [4]; NO production, 22 °C, pH 7.5", "result": "0.022 ± 0.005", "unit": "mM"}, {"measurement": "pKa", "setting": "[5]", "result": 8.5}, {"measurement": "kcat", "setting": "rat nNOS", "result": "0.217 ± 0.067", "unit": "s⁻¹"}, {"measurement": "Km", "setting": "rat nNOS", "result": "5.7 ± 2.1", "unit": "µM"}, {"measurement": "NADPH:NO (moles of NADPH consumed per mole of NO formed)", "setting": "iNOS [6]", "result": "0.7 ± 0.3"}, {"measurement": "Kd", "setting": "iNOS [3]; [8]", "result": "0.029 ± 0.004", "unit": "mM"}]}, {"compound": "CN(O)C(=N)NCCC[C@H](N)C(=O)O", "note": "[NHMA, N^ω-hydroxy-N^ω-methyl-L-arginine]", "values": [{"measurement": "kcat", "setting": "murine iNOS [4]", "result": "0.015 ± 0.0083", "unit": "s⁻¹"}, {"measurement": "kcat, times lower compared to NHA", "setting": "murine iNOS [4]", "result": "about 18 times"}, {"measurement": "Km", "setting": "murine iNOS [4]; NO production, 22 °C, pH 7.5", "result": "0.034 ± 0.006", "unit": "mM"}, {"measurement": "kcat", "setting": "rat nNOS", "result": "0.0167 ± 0.0033", "unit": "s⁻¹"}, {"measurement": "kcat, times lower compared to NHA", "setting": "rat nNOS", "result": "~13", "unit": "times"}, {"measurement": "Km", "setting": "rat nNOS", "result": "2 ± 0.4", "unit": "µM"}, {"measurement": "NADPH:NO (moles of NADPH consumed per mole of NO formed)", "setting": "iNOS [6]", "result": "15 and 15.0 ± 2.7"}, {"measurement": "Kd", "setting": "iNOS [3]; [8]", "result": "0.034 ± 0.004", "unit": "mM"}]}, {"compound": "CN=C(N)NCCC[C@H](N)C(=O)O", "note": "[NMA, N^ω-Methyl-L-arginine]", "values": [{"measurement": "kinact", "setting": "NOS; inactivator of NOS", "result": 0.07, "unit": "min⁻¹"}, {"measurement": "KI (inactivation)", "setting": "NOS; read-out: KI (inactivation), inactivator of NOS", "result": 2.7, "unit": "µM"}, {"measurement": "Ki", "setting": "NOS; read-out: Ki (competitive inhibitor), competitive inhibitor of NOS", "result": 0.2, "unit": "µM"}]}, {"compound": "CON(C)C(=N)NCCC[C@H](N)C(=O)O", "note": "[NMMA, N^ω-methoxy-N^ω-methyl-L-arginine]", "values": [{"measurement": "NO production (Griess reagent)", "setting": "iNOS [2]", "result": "absence of NO production"}, {"measurement": "Kd", "setting": "iNOS [3]; [8]", "result": "0.07 ± 0.005", "unit": "mM"}]}, {"compound": "CONC(=N)NCCC[C@H](N)C(=O)O", "note": "[NMOA, N^ω-methoxy-L-arginine]", "values": [{"measurement": "kcat", "setting": "murine iNOS [4]", "result": "0.0783 ± 0.0217", "unit": "s⁻¹"}, {"measurement": "kcat, times lower compared to NHA", "setting": "murine iNOS [4]", "result": "about 4 times"}, {"measurement": "Km", "setting": "murine iNOS [4]; NO production, 22 °C, pH 7.5", "result": "0.088 ± 0.008", "unit": "mM"}, {"measurement": "kcat", "setting": "rat nNOS", "result": "0.03 ± 0.0083", "unit": "s⁻¹"}, {"measurement": "kcat, times lower compared to NHA", "setting": "rat nNOS", "result": "~7", "unit": "times"}, {"measurement": "Km", "setting": "rat nNOS", "result": "11 ± 2", "unit": "µM"}, {"measurement": "NADPH:NO (moles of NADPH consumed per mole of NO formed)", "setting": "iNOS [6]", "result": "8 and 8.0 ± 1.5"}, {"measurement": "Kd", "setting": "iNOS [3]; [8]", "result": "0.122 ± 0.02", "unit": "mM"}]}, {"compound": "[14CH3]ONC(=N)NCCC[C@H](N)C(=O)O", "note": "[[^14C]-NMOA, N^ω-[^14C]-methoxy-L-arginine]", "values": [{"measurement": "One-carbon metabolite", "setting": "iNOS [7]", "result": "methanol"}]}, {"compound": "N=C(N)NCCC[C@H](N)C(=O)O", "note": "[arginine, L-arginine, reference compound]", "values": [{"measurement": "NADPH:NO (moles of NADPH consumed per mole of NO formed)", "setting": "iNOS [6]", "result": 1.5}]}, {"compound": "CN(CCC[C@H](N)C(=O)O)C(=N)N", "note": "[dMA, N^δ-Methyl-L-arginine]", "values": [{"measurement": "Ki", "setting": "NOS; binds weakly to the NOS active site", "result": 1400, "unit": "µM"}]}, {"compound": "C=O", "note": "[formaldehyde]", "values": [{"measurement": "Km", "setting": "Methanol oxidase (MeOX)", "result": 2500, "unit": "µM"}]}, {"compound": "c1c[nH]cn1", "note": "[imidazole, reference compound]", "values": [{"measurement": "Kd", "setting": "iNOS [3]; [8]", "result": "0.12 to 0.15", "unit": "mM"}]}, {"compound": "CO", "note": "[methanol]", "values": [{"measurement": "Km", "setting": "Methanol oxidase (MeOX)", "result": "~2000", "unit": "µM"}]}, {"compound": "CC(C)(C)ONC(=N)NCCC[C@H](N)C(=O)O", "note": "[tBOA, N^ω-tert-butyloxy-L-arginine]", "values": [{"measurement": "Ki", "setting": "murine iNOS [1]", "result": "7.4 ± 4.5", "unit": "mM"}, {"measurement": "kcat", "setting": "murine iNOS [4]", "result": "0.005 ± 0.0017", "unit": "s⁻¹"}, {"measurement": "Km", "setting": "murine iNOS [4]; unit printed in cell/text as mM", "result": "2.7 ± 0.8", "unit": "mM"}]}]}
